From ChEMBL document CHEMBL1151195, “New isoprenylated flavones, artochamins A--E, and cytotoxic principles from Artocarpus chama” (2004) come the findings set out here.

One test relates to A549. In words: Cytotoxicity against human A549 cells. The note with it: read-out: ED50 (the source's name). In kind it is functional. The method in brief:
(§1)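 Growth inhibition in cultured human tumor cell lines. Compound stocks were made in DMSO and held at -70 °C, then diluted into culture medium to a final DMSO level of ≤1% (v/v).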

The next test concerns MCF7. In words: Cytotoxicity against human MCF7 cells. In kind it is functional. As to conditions: read-out: ED50 (the source's name). Summed up: as §1
The test system of the next test is 1A9. The test can be described thus: Cytotoxicity against human 1A9 cells. In kind it is functional. The note with it: read-out: ED50 (the source's name). The method in brief: as §1
The subject of the next test is HCT-8. In words: Cytotoxicity against human HCT8 cells. In kind it is functional. As to conditions: read-out: ED50 (the source's name). Summed up: as §1
In another test the test system is CAKI-1. The test can be described thus: Cytotoxicity against human Caki1 cells. Type of test: functional. The note with it: read-out: ED50 (the source's name). Summed up: as §1
Another test relates to SK-MEL-2. In words: Cytotoxicity against human SK-MEL-2 cells. In kind it is functional. As to conditions: read-out: ED50 (the source's name). The method in brief:
as §1

A short description of test [1]: Cytotoxicity against human U87MG cells. In kind it is functional, U-87MG ATCC. The note with it: U-87 MG, read-out: ED50 (the source's name). The method in brief: as §1
For another test, the system named is PC-3. In words: Cytotoxicity against human PC3 cells. In kind it is functional. The note with it: read-out: ED50 (the source's name). Summed up:
as §1

Another test has as its system MDA-MB-231. The test can be described thus: Cytotoxicity against human MDA-MB-231 cells. In kind it is functional. The note with it: read-out: ED50 (the source's name). Summed up: as §1
A further test has as its system KB. The test can be described thus: Cytotoxicity against human KB cells. Type of test: functional. As to conditions: read-out: ED50 (the source's name). Summed up:
as §1

A short description of test [2]: Cytotoxicity against human KBVIN cells. In kind it is functional. The note with it: read-out: ED50 (the source's name). Summed up: as §1

≈ marks a conversion by molar mass, not a printed value.

Regarding `COc1cc2oc(-c3ccc(O)cc3O)c(CC=C(C)C)c(=O)c2c(O)c1/C=C/C(C)C` [ARTOCARPIN], the EC50 in the test on A549 was determined as 3.3 µg/mL (≈ 7.56 µM); with MCF7, 3.3 µg/mL (≈ 7.56 µM); in the test on 1A9, 3.4 µg/mL (≈ 7.79 µM); with HCT-8, 3.8 µg/mL (≈ 8.71 µM); in the test on CAKI-1, 4.9 µg/mL (≈ 11.2 µM); in the test on SK-MEL-2, 5.4 µg/mL (≈ 12.4 µM). In addition, the EC50 was found to be 3.7 µg/mL (≈ 8.48 µM) in [1]; 4.1 µg/mL (≈ 9.39 µM) in the test with PC-3; 3.8 µg/mL (≈ 8.71 µM) in the test with MDA-MB-231; 3.2 µg/mL (≈ 7.33 µM) with KB; 3.6 µg/mL (≈ 8.25 µM) in test [2].

Regarding `CC1(C)C=Cc2c(cc(O)c3c(=O)cc(-c4ccc(O)c(O)c4)oc23)O1` [ARTOCHAMIN C], the EC50 in the test on A549 came out at 3 µg/mL (≈ 8.51 µM); with MCF7, 2.2 µg/mL (≈ 6.24 µM); in the test on 1A9, 2 µg/mL (≈ 5.68 µM); in the test with HCT-8, 2.3 µg/mL (≈ 6.53 µM); in the test on CAKI-1, 5.3 µg/mL (≈ 15 µM); in the test on SK-MEL-2, 2.3 µg/mL (≈ 6.53 µM). For the same molecule, the EC50 came to 7.2 µg/mL (≈ 20.4 µM) in [1]; 4.2 µg/mL (≈ 11.9 µM) in the test on PC-3; 6.2 µg/mL (≈ 17.6 µM) in the test with MDA-MB-231; 3.4 µg/mL (≈ 9.65 µM) in the test with KB; 3.4 µg/mL (≈ 9.65 µM) in [2].

As for `CC(C)=CCc1c2c(c(O)c3c(=O)c4c(oc13)-c1c(O)cc(O)c3c1C(C4)C(C)(C)O3)C=CC(C)(C)O2` (centres undefined) [ARTONIN A], the EC50 in the test with A549 turned out to be 6.1 µg/mL (≈ 12.1 µM); with MCF7 it was 6.7 µg/mL (≈ 13.3 µM).

As for `CC(C)=CCc1c(-c2cc(O)c(O)cc2O)oc2c3c(cc(O)c2c1=O)OC(C)(C)C=C3` [ARTONIN E], the EC50 with A549 was 8.5 µg/mL (≈ 19.5 µM); in the test on MCF7, 2.2 µg/mL (≈ 5.04 µM); with 1A9, under 1.25 µg/mL; in the test with HCT-8, 3.3 µg/mL (≈ 7.56 µM); with CAKI-1, 9.7 µg/mL (≈ 22.2 µM); in the test on SK-MEL-2 it was 4.3 µg/mL (≈ 9.85 µM). The EC50 in [1] was 6.4 µg/mL (≈ 14.7 µM); in the test with PC-3, 6.9 µg/mL (≈ 15.8 µM); with MDA-MB-231, 3 µg/mL (≈ 6.87 µM); with KB, 6.5 µg/mL (≈ 14.9 µM); in test [2], over 10 µg/mL.

Turning to `CC1(C)C=Cc2c(cc(O)c3c(=O)c4c(oc23)-c2c(O)cc(O)c3c2C(C4)C(C)(C)O3)O1` (centres undefined) [CYCLOARTOBILOXANTHONE], the values for the EC50 in the test with A549 and with MCF7 were 7.2 µg/mL (≈ 16.6 µM) and 7.7 µg/mL (≈ 17.7 µM), respectively.

Consider `COc1ccc2c(c1)OC(C=C(C)C)c1c-2oc2cc(O)c(/C=C/C(C)C)c(O)c2c1=O` (centres undefined) [CYCLOARTOCARPIN A], for which the values for the EC50 in the test on A549 and with MCF7 were 6.6 µg/mL (≈ 15.2 µM) and 6 µg/mL (≈ 13.8 µM), respectively.
